Nine compounds from ChEMBL document CHEMBL1926610, “Design and synthesis of pyridone inhibitors of non-nucleoside reverse transcriptase” (Bioorg Med Chem Lett, 2011) can be followed below.

The subject of series [1] is Human immunodeficiency virus. In words: Antiviral activity against Human immunodeficiency virus expressing RT K103N mutant infected in human MT4 cells by p24 antigen assay in the presence of 10% FBS. It counts as functional. The following applies: Human immunodeficiency virus 1, MT4; read-out: CIC95. The gist of the method: (§1)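 Spread assay in MT-4 human T-lymphoid cells in RPMI 1640 with 10% FBS. CIC95 is the concentration inhibiting viral spread by >95%, reported as the geometric mean of at least 2 determinations. Cytotoxicity was checked up to 8.3 μM.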

Series [2] has as its system Human immunodeficiency virus. Description: Antiviral activity against Human immunodeficiency virus expressing wild type RT infected in human MT4 cells by p24 antigen assay in the presence of 50% normal human serum. The series is classed as functional. The conditions noted are these: Human immunodeficiency virus 1, MT4; read-out: CIC95. The gist of the method: (§2)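 CIC95 = concentration at which spread of virus is inhibited by >95% in MT-4 human T-lymphoid cells in RPMI 1640 medium containing either 10% FBS or 50% normal human serum (to assess protein binding). Geometric mean of at least 2 determinations.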

Series [3] in a line: Oral bioavailability in Sprague-Dawley rat at 10 mg/kg. The series is classed as ADME, organism-based. The following applies: in vivo. The gist of the method: (§3)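 Sprague Dawley rats given iv dose 2 mpk as a DMSO solution via indwelling jugular vein cannula, and p.o. dose 10 mpk as aqueous methylcellulose (methocel) suspension. Plasma levels by LC-MS; absolute oral bioavailability from comparison of mean plasma AUC. Average of at least 2 rats.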

The target of series [4] is Human immunodeficiency virus type 1 reverse transcriptase (Human immunodeficiency virus 1, UniProt Q72547, K103N). In words: Inhibition of Human immunodeficiency virus reverse transcriptase K103N mutant by SPA assay. The gist of the method: (§4)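 Scintillation proximity assay (SPA) of mutant RT enzyme inhibition. Values are geometric means of at least two determinations.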

Series [5] has as its target Human immunodeficiency virus type 1 reverse transcriptase (Human immunodeficiency virus 1, UniProt Q72547, Y181C). In words: Inhibition of Human immunodeficiency virus reverse transcriptase Y181C mutant by SPA assay. The gist of the method:
as §4

For series [6], the system named is MT4. In words: Cytotoxicity against human MT4 cells up to 8.3 uM. It counts as cell-based. The gist of the method:
(§5)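 Cytotoxicity in MT-4 human T-lymphoid cells run alongside the cell culture antiviral assay (RPMI 1640, 10% FBS or 50% NHS), tested up to the assay upper limit of 8.3 μM.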

Series [7] can be described thus: Inhibition of Human immunodeficiency virus wild type reverse transcriptase by SPA assay. The gist of the method: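 Wild-type HIV RT enzyme inhibition measured in a standard SPA assay. Values are geometric mean of at least two determinations.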
Series [8] in a line: Plasma clearance in Sprague-Dawley rat at 10 mg/kg, po and 2 mg/kg, iv. It counts as ADME, organism-based. The gist of the method: as §3
Series [9] can be described thus: Volume of distribution in Sprague-Dawley rat at 10 mg/kg, po and 2 mg/kg, iv. It counts as ADME, organism-based. The following applies: in vivo. The gist of the method: as §3
Series [10] relates to Rattus norvegicus. Description: Dose normalized AUC in Sprague-Dawley rat at 10 mg/kg, po. The following applies: in vivo. Also noted: dose 10 mg/kg, route oral. The series is classed as ADME, organism-based. The gist of the method:
as §3

Series [11] relates to Human immunodeficiency virus. Description: Antiviral activity against Human immunodeficiency virus expressing RT K103N/Y181C double mutant infected in human MT4 cells by p24 antigen assay in the presence of 10% FBS. The conditions noted are these: Human immunodeficiency virus 1, MT4; read-out: CIC95. It counts as functional. The gist of the method: as §1
In series [12] the test system is Human immunodeficiency virus. Description: Antiviral activity against Human immunodeficiency virus expressing wild type RT infected in human MT4 cells by p24 antigen assay in the presence of 10% FBS. The following applies: Human immunodeficiency virus 1, MT4; read-out: CIC95. The series is classed as functional. The gist of the method:
as §2

A short description of series [13]: Volume of distribution in Sprague-Dawley rat at 1 mg/kg, iv. Set-up: dose 1 mg/kg, route intravenous. It counts as ADME, organism-based. The following applies: in vivo. The gist of the method: (§6)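 Sprague Dawley rats dosed iv at 1 mpk in DMSO via indwelling jugular vein cannula, no oral arm. Plasma concentrations by LC-MS.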
Series [14] in a line: Half life in Sprague-Dawley rat at 1 mg/kg, iv. The series is classed as ADME, organism-based. Also noted: dose 1 mg/kg, route intravenous. The following applies: in vivo. The gist of the method: as §6
The nature of series [15]: Plasma clearance in Sprague-Dawley rat at 1 mg/kg, iv. It counts as ADME, organism-based. Set-up: dose 1 mg/kg, route intravenous. The gist of the method: as §6
The subject of series [16] is Human immunodeficiency virus. In words: Antiviral activity against Human immunodeficiency virus expressing RT K103N mutant infected in human MT4 cells by p24 antigen assay in the presence of 50% normal human serum. The series is classed as functional. The conditions noted are these: Human immunodeficiency virus 1, MT4; read-out: CIC95. The gist of the method: (§7)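 MT-4 human T-lymphoid cells were kept in RPMI 1640 containing 50% normal human serum to assess protein binding. Readout is CIC95, the concentration blocking >95% of virus spread. Values are geometric means of at least 2 determinations.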

Series [17] concerns Human immunodeficiency virus. In words: Antiviral activity against Human immunodeficiency virus expressing wild type RT infected in human MT4 cells by p24 antigen assay in the presence of 50% normal human serum relative to UK-453061. It counts as functional.
The nature of series [18]: Plasma protein binding in human. The series is classed as ADME, cell-free. The conditions noted are these: read-out: PPB (converted).
A short description of series [19]: Half life in Sprague-Dawley rat at 10 mg/kg, po and 2 mg/kg, iv. It counts as ADME, organism-based. The following applies: in vivo. The gist of the method: as §3
Series [20] deals with Human immunodeficiency virus. In words: Antiviral activity against Human immunodeficiency virus expressing wild type RT infected in human MT4 cells by p24 antigen assay in the presence of 50% normal human serum relative to TMC-278. It counts as functional.
Series [21] concerns Human immunodeficiency virus. Description: Antiviral activity against Human immunodeficiency virus expressing RT Y181C mutant infected in human MT4 cells by p24 antigen assay in the presence of 50% normal human serum. It counts as functional. The conditions noted are these: Human immunodeficiency virus 1, MT4; read-out: CIC95. The gist of the method:
as §7

Series [22] concerns Human immunodeficiency virus. In words: Antiviral activity against Human immunodeficiency virus expressing RT Y181C mutant infected in human MT4 cells by p24 antigen assay in the presence of 10% FBS. The following applies: Human immunodeficiency virus 1, MT4; read-out: CIC95. It counts as functional. The gist of the method: as §1
Series [23] deals with Human immunodeficiency virus. In words: Antiviral activity against Human immunodeficiency virus expressing RT K103N/Y181C double mutant infected in human MT4 cells by p24 antigen assay in the presence of 50% normal human serum. The series is classed as functional. The following applies: Human immunodeficiency virus 1, MT4; read-out: CIC95. The gist of the method: as §7
Series [24] relates to MT4. In words: Cytotoxicity against human MT4 cells. The series is classed as cell-based. The gist of the method:
as §5

Series [25] relates to Human immunodeficiency virus. Description: Antiviral activity against Human immunodeficiency virus expressing wild type RT infected in human MT4 cells by p24 antigen assay in the presence of 50% normal human serum relative to MK-4965. It counts as functional.
For series [26], the system named is Human immunodeficiency virus. In words: Antiviral activity against Human immunodeficiency virus expressing RT K103N/Y181C double mutant infected in human MT4 cells by p24 antigen assay in the presence of 10% FBS relative to MK-4965. It counts as functional.

Regarding `Cc1ccn(Cc2n[nH]c3ncccc23)c(=O)c1Oc1cc(Cl)cc(C#N)c1`, the IC95 came to 10 nM in series [1], 12 nM in series [2], 31 nM in series [11] and 3.6 nM in series [12]. Further, the bioavailability (as a rule, the share of a dose that reaches the circulation, judged against a reference dose that is usually intravenous) in [3] amounted to 8.5%. In addition, the results for the Ki in [4], in [5] and in [7] were 3.7 nM, 3.1 nM and 2.5 nM, respectively. The Activity result in [6] is “Non-toxic”. In [8], the clearance was determined as 11 mL/min/kg. Moreover, the Vd in [9] is 3.7 L/kg. This compound also registered an AUC/dose in series [10] of 0.31 µM·h.

As to `Cc1ccn(CCc2n[nH]c3ncccc23)c(=O)c1Oc1cc(Cl)cc(C#N)c1`, the IC95 in series [1] was found to be 447 nM; in series [2], 611 nM; in series [12], 248 nM. In addition, the inhibition constant Ki (commonly a measure of affinity in units of concentration, obtained from inhibition or displacement) in [4] turned out to be 58 nM; in series [5], 51 nM; in series [7], 25 nM. In addition, in series [13], the Vd turned out to be 0.6 L/kg. Also, in series [14], the half-life (in general, the time needed for the level to fall by half in the phase considered) was 0.75 h. In addition, the Activity entry in series [6] is reported as “Non-toxic”. The same compound displayed a clearance in series [15] of 31 mL/min/kg.

For `N#Cc1cc(Cl)cc(Oc2c(Cl)ccn(Cc3n[nH]c4ncccc34)c2=O)c1`, the IC95 in series [1] came out at 2.9 nM; in series [16], 12 nM; in series [2], 7.7 nM; in series [21], 20 nM; in series [22] it was 7.8 nM; in [23], 69 nM. The IC95 in series [11] came out at 7 nM; in series [12] it was 2.4 nM. For the same compound, the “fold change (FC)” value is 4 in series [17], 4 in series [20], 4 in [25] and 10 in series [26]. In series [18], the fraction unbound is 0.033. In series [3], this compound had a bioavailability of 57%. Moreover, the half-life in series [19] is 4 h. Also, the Ki in [4] came to 1.5 nM; in [5], 1 nM; in series [7], 0.77 nM. The Activity entry in [24] and in [6] was “Non-toxic” each time. In [8], the clearance came to 12 mL/min/kg. The compound further registered a Vd in [9] of 2 L/kg. In series [10], this compound displayed an AUC/dose of 1.6 µM·h.

Consider `N#Cc1cc(Cl)cc(Oc2c(Cl)c(Cl)cn(Cc3n[nH]c4ncccc34)c2=O)c1`, for which the IC95 was found to be 11 nM in series [1]; 15 nM in series [2]; 15 nM in series [22]; 31 nM in series [11]; 4.6 nM in series [12]. For the same compound, the bioavailability in [3] turned out to be 0%. Moreover, the half-life in series [19] was 19 h. The results for the Ki in [4], in series [5] and in series [7] were 1.6 nM, 1.3 nM and 1 nM, respectively. Moreover, the Activity entry in series [6] is “Non-toxic”. Also, the clearance in [8] worked out at 27 mL/min/kg. For the same compound, the Vd in series [9] turned out to be 27 L/kg. In addition, in series [10], the AUC/dose turned out to be 0 µM·h.

In the case of `N#Cc1cc(Cl)cc(Oc2c(Cl)ccn(Cc3n[nH]c4nc(N)ccc34)c2=O)c1`, the IC95 in series [1] is 7.1 nM; in [2], 11 nM; in [22] it was 63 nM; in [11], 30 nM; in series [12], 1.9 nM. For the same compound, in series [3], the bioavailability was 6%. The same compound had a half-life in [19] of 1.4 h. Besides, the results for the inhibition constant Ki in series [4], in [5] and in [7] were 2.1 nM, 1.8 nM and 1.3 nM, respectively. In addition, the Activity entry in series [6] is recorded as “Non-toxic”. In series [8], this compound showed a clearance of 12 mL/min/kg. This compound gave a Vd in series [9] of 0.8 L/kg. For the same compound, the AUC/dose in series [10] was found to be 0.15 µM·h.

Regarding `N#Cc1cc(Cl)cc(Oc2cc(Cc3n[nH]c4ncccc34)ccc2Cl)c1`, the IC95 in [1] was found to be 211 nM; in series [12] it was 22 nM. Moreover, the Ki in series [4] is 0.48 nM; in series [5] it was 0.51 nM; in series [7] it was 0.24 nM.

For the compound `N#Cc1cc(Cl)cc(Oc2cc(OCc3n[nH]c4nc(N)ccc34)ccc2Cl)c1`, the IC95 came out at 12 nM in series [1]; 54 nM in [16]; 26 nM in series [2]; 175 nM in [21]; 27 nM in [22]; 589 nM in [23]. Besides, the IC95 in series [11] came out at 73 nM; in [12], 5 nM. Moreover, the fraction unbound in series [18] is 0.035. Moreover, the Activity entry in series [24] and in series [6] was “Non-toxic” each time. In series [7], this compound showed a Ki of 0.2 nM.

`CCc1nn(CCO)c(CC)c1Oc1cc(C#N)cc(C#N)c1` [LERSIVIRINE]: the IC95 in series [16] was 70 nM; in [2] it was 40 nM; in series [21], 68 nM; in series [23] it was 100 nM. Moreover, the fraction unbound in series [18] was 0.49. Further, the Activity entry in [24] is reported as “Non-toxic”.

With `Cc1cc(/C=C/C#N)cc(C)c1Nc1ccnc(Nc2ccc(C#N)cc2)n1` [RILPIVIRINE], the IC95 turned out to be 46 nM in series [16], 36 nM in series [2], 104 nM in [21] and 311 nM in series [23]. For the same compound, the fraction unbound in series [18] was 0.003. In addition, the Activity entry in series [24] was “Non-toxic”.
